Columns and labels:
[1] = Drug uptake in C57BL mouse visceral adipose tissue at 176 umol/kg administered with high fat diet after 2 weeks by HPLC/UV analysis; type: ADME; conditions: in vivo, po, 336 h
In short: (§1)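 Mice received the lipid-mimetic derivatives chronically for 2 weeks. Pterostilbene and its metabolites were then quantified in blood and organs, and values are reported as mean ± st. dev. across animals.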

[2] = biological target: T1, Pancreatic triacylglycerol lipase (Sus scrofa, UniProt P00591); assay: Prodrug conversion assessed as porcine pancreatic lipase-mediated formation of 10-((4-(3,5-dimethoxystyryl)phenoxy)carbonylamino)decanoic acid by measuring hydrolysis rate constant K3 by HPLC/UV analysis; type: ADME; conditions: pig
T1 sequence (P00591 whole entry): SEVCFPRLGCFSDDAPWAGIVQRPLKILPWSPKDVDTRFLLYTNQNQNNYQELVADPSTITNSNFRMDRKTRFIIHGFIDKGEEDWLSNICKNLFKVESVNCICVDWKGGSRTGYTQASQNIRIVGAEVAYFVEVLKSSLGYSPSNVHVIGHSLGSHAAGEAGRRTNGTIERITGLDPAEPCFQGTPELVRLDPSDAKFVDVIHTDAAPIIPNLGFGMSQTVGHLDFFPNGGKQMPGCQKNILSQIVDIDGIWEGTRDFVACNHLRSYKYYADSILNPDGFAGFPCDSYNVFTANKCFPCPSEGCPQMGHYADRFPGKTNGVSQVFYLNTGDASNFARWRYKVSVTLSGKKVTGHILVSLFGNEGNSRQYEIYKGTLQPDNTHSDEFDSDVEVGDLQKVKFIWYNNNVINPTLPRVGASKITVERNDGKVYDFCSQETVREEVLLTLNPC

[3] = Drug uptake in C57BL mouse subcutaneous adipose tissue at 176 umol/kg administered with high fat diet after 2 weeks by HPLC/UV analysis; type: ADME; conditions: in vivo, po, 336 h; in short: as §1
Liver = assay: Drug uptake in C57BL mouse liver at 176 umol/kg administered with high fat diet after 2 weeks by HPLC/UV analysis; type: ADME, tissue-based; conditions: in vivo, po, 336 h; in short: as §1
Blood = assay: Drug uptake in C57BL mouse bloodstream at 176 umol/kg administered with high fat diet after 2 weeks by HPLC/UV analysis; type: ADME, tissue-based; conditions: po, 336 h; in short: as §1
[4] = Drug uptake in C57BL mouse visceral adipose tissue assessed as retention time at 176 umol/kg administered with high fat diet after 2 weeks by HPLC/UV analysis; type: ADME; conditions: in vivo, po, 336 h
[5] = biological target: T1, Pancreatic triacylglycerol lipase; assay: Prodrug conversion assessed as porcine pancreatic lipase-mediated formation of 2-(10-((4-(3,5-dimethoxystyryl)phenoxy)carbonylamino)decanoyloxy)-3-hydroxypropyl oleate by measuring hydrolysis rate constant K1 by HPLC/UV analysis; type: ADME; conditions: pig
[6] = biological target: T1, Pancreatic triacylglycerol lipase; assay: Prodrug conversion assessed as porcine pancreatic lipase-mediated formation of 1,3-dihydroxypropan-2-yl 10-((4-(3,5-dimethoxystyryl)phenoxy)carbonylamino)decanoate by measuring hydrolysis rate constant K2 by HPLC/UV analysis; type: ADME; conditions: pig
[7] = biological target: T1, Pancreatic triacylglycerol lipase; assay: Prodrug conversion assessed as porcine pancreatic lipase-mediated formation of 1-(10-((4-(3,5-dimethoxystyryl)phenoxy)carbonylamino)decanoyloxy)-3-hydroxypropan-2-yl oleate, 10-((4-(3,5-dimethoxystyryl)phenoxy)carbonylamino)decanoic acid by measuring hydrolysis rate constant K1 by HPLC/UV analysis; type: ADME; conditions: pig
[8] = biological target: T1, Pancreatic triacylglycerol lipase; assay: Prodrug conversion assessed as porcine pancreatic lipase-mediated formation of 10-((4-(3,5-dimethoxystyryl)phenoxy)carbonylamino)decanoic acid by measuring hydrolysis rate constant K2 by HPLC/UV analysis; type: ADME; conditions: pig
[9] = biological target: T1, Pancreatic triacylglycerol lipase; assay: Prodrug conversion assessed as porcine pancreatic lipase mediated formation of 10-((4-(3,5-dimethoxystyryl)phenoxy)carbonylamino)decanoic acid by measuring hydrolysis rate constant by HPLC/UV analysis; type: ADME; conditions: pig

Drug uptake [1] | K [2] [h⁻¹] | Drug uptake [3] | Drug uptake (Liver) | Drug uptake (Blood) | Retention time [4] [min] | K [5] [h⁻¹] | K [6] [h⁻¹] | K [7] [h⁻¹] | K [8] [h⁻¹] | K [9] [h⁻¹] | SMILES
Active | 0.24 | Active | Active | Not Active | 5.8 to 6.5 | 3.04 | 9.49 | – | – | – | CCCCCCCC/C=C\CCCCCCCC(=O)OCC(COC(=O)CCCCCCC/C=C\CCCCCCCC)OC(=O)CCCCCCCCCNC(=O)Oc1ccc(/C=C/c2cc(OC)cc(OC)c2)cc1
Active | – | Active | Active | Not Active | – | – | – | 3.24 | 46.8 | 2.88 | CCCCCCCC/C=C\CCCCCCCC(=O)OCC(COC(=O)CCCCCCCCCNC(=O)Oc1ccc(/C=C/c2cc(OC)cc(OC)c2)cc1)OC(=O)CCCCCCC/C=C\CCCCCCCC (stereo not given)
